PAFAH1B2 FP inh: PAFAH1B2 (human) inhibition | 340,000 compounds, 1.2% hits | recombinant PAFAH1B2, FP-rhodamine activity probe, fluorescence polarization | AID 492953 | P68402 | inhibition, % at 3.39 µM;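 active = inhibition above the mean of all tested compounds plus 3 SD, cut at about 24% in these data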;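 note: 0% = enzyme with DMSO and 100% = wells lacking PAFAH1B2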
ARFGAP1 inhibitor: rat ARFGAP1 inhibition; AID 651572; inhibition, % at 16.5 µM; Q62848; Arfgap1-stimulated ARF1 GTP hydrolysis, GDP FP detection; 360,000 compounds, 0.26% hits;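 active = inhibition above a per-plate limit, mean inhibition of low control wells plus 3 SD, cut at about 25% in these data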;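 note: 0% = DMSO wells with enzyme and 100% = wells lacking Arfgap1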
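Assay system: Rat Arfgap1 GAP domain (His6, aa 1-136), purified enzyme | Buffer or medium: HEPES 25 mM pH 7.5, NaCl 150 mM, MgCl2, DTT | Schedule: GTP hydrolysis reaction 2 h at 25 °C | Signal: FP of antibody-bound GDP Alexa 633 tracer, ex 620/em 688 nm | Measure: Percent inhibition of Arfgap1-stimulated GTP hydrolysis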
ASAP1 inh: blocks human ASAP1-stimulated Arf1 GTP hydrolysis; Q9ULH1; GDP FP detection; inhibition, % at 16.5 µM; 360,000 compounds, 0.19% hits; AID 624377; in the data active = inhibition above about 25%;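 note: 0% = vehicle with enzyme and substrate and 100% = no enzyme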
Target sequence (Q9ULH1 325-724 limits assumed): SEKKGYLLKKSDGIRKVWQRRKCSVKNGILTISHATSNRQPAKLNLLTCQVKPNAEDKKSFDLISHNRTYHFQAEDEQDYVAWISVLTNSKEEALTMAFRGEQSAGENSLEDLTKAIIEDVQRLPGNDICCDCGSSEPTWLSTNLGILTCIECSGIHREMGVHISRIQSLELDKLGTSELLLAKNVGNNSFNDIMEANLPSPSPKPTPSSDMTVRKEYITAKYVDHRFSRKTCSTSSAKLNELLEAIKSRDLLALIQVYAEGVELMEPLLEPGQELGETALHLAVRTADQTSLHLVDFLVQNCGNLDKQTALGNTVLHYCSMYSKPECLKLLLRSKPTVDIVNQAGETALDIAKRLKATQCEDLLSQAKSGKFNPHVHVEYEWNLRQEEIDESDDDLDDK
pPAFAH FP inh: pPAFAH (human) enzyme inhibition | Q13093 | recombinant pPAFAH, FP-rhodamine probe fluorescence polarization | inhibition, % at 3.39 µM | 330,000 compounds, 1.5% hits;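 active = inhibition above the mean inhibition across the screen plus 3 SD, cut at about 25% in these data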;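 note: inhibitors block binding of the rhodamine activity-based probe so polarization drops; 0% = enzyme with DMSO and 100% = wells lacking pPAFAH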
PAFAH2 FP inh: PAFAH2 (human) inhibition; Q99487; recombinant PAFAH2, FP-rhodamine activity probe, fluorescence polarization; inhibition, % at 3.39 µM; 340,000 compounds, 0.99% hits;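 active = inhibition above the mean over all tested compounds plus 3 SD, cut at about 30% in these data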;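 note: inhibitors block probe labeling of enzyme so polarization drops; 0% = enzyme with DMSO and 100% = wells lacking PAFAH2 protein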
PAFAH1B3 FP inh: PAFAH1B3 (human) inhibition. recombinant PAFAH1B3, FP-rhodamine probe, fluorescence polarization. inhibition, % at 3.39 µM. 340,000 compounds, 0.28% hits. Q15102;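 active = inhibition above the screen-wide average of all tested compounds plus 3 SD, cut at about 25% in these data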;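 note: 0% = enzyme with DMSO only and 100% = wells lacking PAFAH1B3 protein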
* marks the source's active call; other numbers are inactive results. Sampled rows, rich in hits. Any-hit rate of the full collection: about 2.7%.

What do the screens show for `C=CCCC1CN(Cc2ccc(OC)cc2)S(=O)(=O)c2c(cccc2N2CCCCC2)O1` (stereo not drawn)?
ARFGAP1 inhibitor: 6; ASAP1 inh: 19

How did Nc1[nH]c(C(=O)c2ccccc2)c(-c2ccccc2)c1C(=O)NCCc1c[nH]c2ccccc12 do in these assays?
ARFGAP1 inhibitor: 5; ASAP1 inh: 9

What do the screens show for `COCCN(C(=O)c1ccc(COc2ccccc2)o1)c1c(N)n(CC(C)C)c(=O)[nH]c1=O`?
PAFAH1B2 FP inh: 1; ARFGAP1 inhibitor: -17; ASAP1 inh: -3; pPAFAH FP inh: -2; PAFAH2 FP inh: -7; PAFAH1B3 FP inh: 5

Results for COc1ccc(CCC(=O)Nc2cc(S(=O)(=O)N3CCCCC3)ccc2N(C)C)cc1 ?
PAFAH1B2 FP inh: 2; ARFGAP1 inhibitor: -4; ASAP1 inh: 4; pPAFAH FP inh: 0; PAFAH2 FP inh: 3; PAFAH1B3 FP inh: 3

What do the screens show for `O=C1CC2(CCN1)CCN(Cc1ccccc1)CC2`?
PAFAH1B2 FP inh: 4; ARFGAP1 inhibitor: -2; ASAP1 inh: -5; PAFAH2 FP inh: -2; PAFAH1B3 FP inh: 7

Results for O=C(CCC1CCCN(C(=O)CCCc2ccccc2)C1)N1CCN(c2ccccn2)CC1 (stereo not drawn) ?
PAFAH1B2 FP inh: 7; ARFGAP1 inhibitor: 5; ASAP1 inh: -9; pPAFAH FP inh: 25*; PAFAH2 FP inh: -2; PAFAH1B3 FP inh: 4

What do the screens show for `CC(C)n1cnc2c(NCc3ccccc3)cc(Cc3ccc(F)cc3)cc21`?
PAFAH1B2 FP inh: 5; ARFGAP1 inhibitor: 9; ASAP1 inh: 2; pPAFAH FP inh: 28*; PAFAH2 FP inh: 17; PAFAH1B3 FP inh: 7

Results for Oc1ccc(/C=N/N2CCN(C3c4ccccc4-c4ccccc43)CC2)cc1O ?
PAFAH1B2 FP inh: 1; ARFGAP1 inhibitor: 6; ASAP1 inh: 9; pPAFAH FP inh: 33*; PAFAH2 FP inh: -6; PAFAH1B3 FP inh: -2

How did COc1ccc(C2C(C#N)=C(N)Oc3cc(N)ccc32)cc1 (stereo not drawn) do in these assays?
PAFAH1B2 FP inh: 7; ARFGAP1 inhibitor: 8; ASAP1 inh: 16; PAFAH2 FP inh: -1; PAFAH1B3 FP inh: 4

How did Cn1c(NCCCO)nc2c(c1=O)C1(CCCCC1)Cc1ccccc1-2 do in these assays?
PAFAH1B2 FP inh: 19; ARFGAP1 inhibitor: 8; ASAP1 inh: 3; pPAFAH FP inh: -1; PAFAH2 FP inh: 0; PAFAH1B3 FP inh: 5

Results for O=C(O)c1ccc(Cl)c2c1C1C=CCC1C(c1ccccn1)N2 (stereo not drawn) ?
pPAFAH FP inh: 58*

How did CC(=O)N1CCN(C(=O)CNC(=O)c2ccc(C)s2)CC1 do in these assays?
PAFAH1B2 FP inh: 1; ARFGAP1 inhibitor: 1; ASAP1 inh: -12; PAFAH2 FP inh: 15; PAFAH1B3 FP inh: 9

Results for COC(=O)CSc1nnc(SCc2ccc(Cl)cc2)s1 ?
PAFAH1B2 FP inh: 31*; ARFGAP1 inhibitor: 10; ASAP1 inh: -8; pPAFAH FP inh: 6; PAFAH2 FP inh: 6; PAFAH1B3 FP inh: 3

How did COCc1cc(N2CCN(C(=O)OC(C)(C)C)C[C@@H]2C)ccc1N1CC[C@@H](O)C1 do in these assays?
ARFGAP1 inhibitor: -5; ASAP1 inh: 10

How did COc1ccc(C2CC(c3ccccc3C(F)(F)F)=NN2c2ccc(S(N)(=O)=O)cc2)cc1 (stereo not drawn) do in these assays?
PAFAH1B2 FP inh: 2; ARFGAP1 inhibitor: 17; ASAP1 inh: 9; pPAFAH FP inh: 26*; PAFAH2 FP inh: 6; PAFAH1B3 FP inh: 5

What do the screens show for `O=C(c1cn(-c2ccccc2)nc1-c1cccnc1)N1CCN(S(=O)(=O)c2ccc(Cl)cc2)CC1`?
PAFAH1B2 FP inh: 29*; ARFGAP1 inhibitor: 4; ASAP1 inh: -7; PAFAH2 FP inh: -4; PAFAH1B3 FP inh: 4

How did C[C@H]1[C@@H](c2ccccc2)Oc2c(Cl)cccc2S(=O)(=O)N1C do in these assays?
ARFGAP1 inhibitor: -1; ASAP1 inh: -9

How did Cc1cc2c(c(=O)o1)[C@@]1(C(=O)N(C)c3ccccc31)C1=C(CCC1=O)O2 do in these assays?
ARFGAP1 inhibitor: 2; ASAP1 inh: 0
